Laboratory results published in ChEMBL document CHEMBL3244145, “Synthesis and quantitative structure--activity relationships of some antibacterial 3-formylrifamycin SV N-(4-substituted phenyl)piperazinoacethydrazones” (J Med Chem, 1978).
Converted amounts (≈) assume the structure as drawn. The source made the active and inactive calls. The rule behind the calls is not given here.

What was measured:
[1] = tested on: Clostridium perfringens; experiment: Antimicrobial activity against Clostridium perfringens 2 by serial dilution method; format: functional; settings: for MIC: Clostridium perfringens, 2
Outline: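 Broth MICs were determined by serial dilution of the hydrazones, run in triplicate. Where results differed, the standard deviation of the three determinations is reported.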

[2] = tested on: Mycobacterium tuberculosis; experiment: Antimicrobial activity against Mycobacterium tuberculosis H37Rv by agar dilution method; format: functional; settings: for MIC: Mycobacterium tuberculosis, H37Rv
Outline: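 Agar dilution: the hydrazone is dissolved in warm Middlebrook agar and serially diluted into two quadrants of a quartered dish, with two drug-free quadrants. After cooling, 0.1 mL of M. tuberculosis suspension (McFarland no. 1, set spectrophotometrically) is inoculated. Plates are incubated 14 days at 37 °C under 5% CO2 and scored for colonies. Run in duplicate.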

[3] = tested on: Mycolicibacterium phlei; experiment: Antimicrobial activity against Mycobacterium phlei 111 by serial dilution method; format: functional; settings: for MIC: Mycolicibacterium phlei, 111
[4] = tested on: Staphylococcus aureus; experiment: Antimicrobial activity against Staphylococcus aureus 11 by serial dilution method; format: functional; settings: for MIC: Staphylococcus aureus, 11
[5] = tested on: Bacillus subtilis; experiment: Antimicrobial activity against Bacillus subtilis 104 by serial dilution method; format: functional; settings: for MIC: Bacillus subtilis, 104
[6] = tested on: L929; experiment: Cytotoxicity against mouse L929 cells by microscopic analysis; format: cell-based
[7] = tested on: Vaccinia virus; experiment: Antiviral activity against Vaccinia virus infected in L929 cells assessed as reduction in plaque formation after 3 to 4 days by crystal violet staining method; format: functional, organism-based; settings: Orthopoxvirus vaccinia

| Structure (SMILES) | log(1/C) [1] | MIC [1] [µg/mL] | log(1/C) [2] | MIC [2] [µg/mL] | log(1/C) [3] | MIC [3] [µg/mL] | log(1/C) [4] | MIC [4] [µg/mL] | log(1/C) [5] | MIC [5] [µg/mL] | Activity [6] | Activity [7] |
| --- | --- | --- | --- | --- | --- | --- | --- | --- | --- | --- | --- | --- |
| CO[C@H]1/C=C/O[C@@]2(C)Oc3c(C)c(O)c4c(O)c(c(/C=N/N5CCN(C)CC5)c(O)c4c3C2=O)NC(=O)/C(C)=C\C=C\[C@H](C)[C@H](O)[C@@H](C)[C@@H](O)[C@@H](C)[C@H](OC(C)=O)[C@@H]1C [RIFAMPIN] | 8.44 | 0.003 (≈ 0.00365 µM) | 5.91 | 1 (≈ 1.22 µM) | 6.48 | 0.27 (≈ 0.328 µM) | > 8.07 | < 0.007 | 6.59 | 0.21 (≈ 0.255 µM) |  |  |
| CO[C@H]1/C=C/O[C@@]2(C)Oc3c(C)c(O)c4c(O)c(c(/C=N/NC(=O)CN5CCN(c6ccccc6)CC5)c(O)c4c3C2=O)NC(=O)/C(C)=C\C=C\[C@H](C)[C@H](O)[C@@H](C)[C@@H](O)[C@@H](C)[C@H](OC(C)=O)[C@@H]1C | 8.13 | 0.007 (≈ 0.00743 µM) | 5.03 | 8.7 (≈ 9.23 µM) | 5.12 | 7.13 (≈ 7.57 µM) | 7.22 | 0.057 (≈ 0.0605 µM) | 5.24 | 5.4 (≈ 5.73 µM) | Toxic | inactive |
| CO[C@H]1/C=C/O[C@@]2(C)Oc3c(C)c(O)c4c(O)c(c(/C=N/NC(=O)CN5CCN(c6ccc(C#N)cc6)CC5)c(O)c4c3C2=O)NC(=O)/C(C)=C\C=C\[C@H](C)[C@H](O)[C@@H](C)[C@@H](O)[C@@H](C)[C@H](OC(C)=O)[C@@H]1C | 8.14 | 0.007 (≈ 0.00724 µM) | 4.72 | 18.6 (≈ 19.2 µM) | 4.65 | 21.5 (≈ 22.2 µM) | 7.07 | 0.082 (≈ 0.0848 µM) | 4.77 | 16.3 (≈ 16.9 µM) | Toxic | inactive |
| CO[C@H]1/C=C/O[C@@]2(C)Oc3c(C)c(O)c4c(O)c(c(/C=N/NC(=O)CN5CCN(c6ccc(C(C)C)cc6)CC5)c(O)c4c3C2=O)NC(=O)/C(C)=C\C=C\[C@H](C)[C@H](O)[C@@H](C)[C@@H](O)[C@@H](C)[C@H](OC(C)=O)[C@@H]1C | 8.52 | 0.003 (≈ 0.00305 µM) | 5.04 | 9 (≈ 9.14 µM) | 5.48 | 3.25 (≈ 3.3 µM) | 7.56 | 0.027 (≈ 0.0274 µM) | 5.3 | 4.9 (≈ 4.98 µM) | Toxic | inactive |
| COc1ccc(N2CCN(CC(=O)N/N=C/c3c4c(O)c5c(O)c(C)c6c(c5c3O)C(=O)[C@@](C)(O/C=C/[C@H](OC)[C@@H](C)[C@@H](OC(C)=O)[C@H](C)[C@H](O)[C@H](C)[C@@H](O)[C@@H](C)/C=C/C=C(/C)C(=O)N4)O6)CC2)cc1 | 8.14 | 0.007 (≈ 0.0072 µM) | 4.81 | 15 (≈ 15.4 µM) | 5.27 | 5.25 (≈ 5.4 µM) | 7.26 | 0.054 (≈ 0.0555 µM) | 4.93 | 11.3 (≈ 11.6 µM) | Toxic | inactive |
| CO[C@H]1/C=C/O[C@@]2(C)Oc3c(C)c(O)c4c(O)c(c(/C=N/NC(=O)CN5CCN(c6ccc(Br)cc6)CC5)c(O)c4c3C2=O)NC(=O)/C(C)=C\C=C\[C@H](C)[C@H](O)[C@@H](C)[C@@H](O)[C@@H](C)[C@H](OC(C)=O)[C@@H]1C | 8.23 | 0.006 (≈ 0.00588 µM) | 5.08 | 8.4 (≈ 8.23 µM) | 5.22 | 6.13 (≈ 6 µM) | 7.46 | 0.035 (≈ 0.0343 µM) | 5.31 | 5 (≈ 4.9 µM) | Toxic | inactive |
| CO[C@H]1/C=C/O[C@@]2(C)Oc3c(C)c(O)c4c(O)c(c(/C=N/NC(=O)CN5CCN(c6ccc(NC(C)=O)cc6)CC5)c(O)c4c3C2=O)NC(=O)/C(C)=C\C=C\[C@H](C)[C@H](O)[C@@H](C)[C@@H](O)[C@@H](C)[C@H](OC(C)=O)[C@@H]1C | 8 | 0.01 (≈ 0.01 µM) | 4.74 | 18 (≈ 18 µM) | 4.59 | 31 (≈ 31 µM) | 7.22 | 0.06 (≈ 0.0601 µM) | 4.92 | 12 (≈ 12 µM) | Toxic | inactive |
| CO[C@H]1/C=C/O[C@@]2(C)Oc3c(C)c(O)c4c(O)c(c(/C=N/NC(=O)CN5CCN(c6ccc(F)cc6)CC5)c(O)c4c3C2=O)NC(=O)/C(C)=C\C=C\[C@H](C)[C@H](O)[C@@H](C)[C@@H](O)[C@@H](C)[C@H](OC(C)=O)[C@@H]1C | 8.51 | 0.005 (≈ 0.00521 µM) | 4.81 | 15 (≈ 15.6 µM) | 5.22 | 5.75 (≈ 5.99 µM) | 7.06 | 0.084 (≈ 0.0875 µM) | 5.3 | 4.8 (≈ 5 µM) | Toxic | inactive |
| CO[C@H]1/C=C/O[C@@]2(C)Oc3c(C)c(O)c4c(O)c(c(/C=N/NC(=O)CN5CCN(c6ccc(Oc7ccccc7)cc6)CC5)c(O)c4c3C2=O)NC(=O)/C(C)=C\C=C\[C@H](C)[C@H](O)[C@@H](C)[C@@H](O)[C@@H](C)[C@H](OC(C)=O)[C@@H]1C | 8.11 | 0.008 (≈ 0.00774 µM) | 4.84 | 15 (≈ 14.5 µM) | 5.24 | 6 (≈ 5.8 µM) | 7.74 | 0.019 (≈ 0.0184 µM) | 5.32 | 5 (≈ 4.83 µM) | Toxic | inactive |
| CO[C@H]1/C=C/O[C@@]2(C)Oc3c(C)c(O)c4c(O)c(c(/C=N/NC(=O)CN5CCN(c6ccc(Cl)cc6)CC5)c(O)c4c3C2=O)NC(=O)/C(C)=C\C=C\[C@H](C)[C@H](O)[C@@H](C)[C@@H](O)[C@@H](C)[C@H](OC(C)=O)[C@@H]1C | 8.21 | 0.006 (≈ 0.00614 µM) | 4.91 | 12 (≈ 12.3 µM) | 5.19 | 6.38 (≈ 6.53 µM) | 7.43 | 0.036 (≈ 0.0369 µM) | 5.31 | 4.8 (≈ 4.92 µM) | Toxic | inactive |
| CO[C@H]1/C=C/O[C@@]2(C)Oc3c(C)c(O)c4c(O)c(c(/C=N/NC(=O)CN5CCN(c6ccc(C)cc6)CC5)c(O)c4c3C2=O)NC(=O)/C(C)=C\C=C\[C@H](C)[C@H](O)[C@@H](C)[C@@H](O)[C@@H](C)[C@H](OC(C)=O)[C@@H]1C | 8.14 | 0.007 (≈ 0.00732 µM) | 4.96 | 10.5 (≈ 11 µM) | 5.14 | 7 (≈ 7.32 µM) | 7.4 | 0.038 (≈ 0.0397 µM) | 5.27 | 5.1 (≈ 5.33 µM) | Toxic | inactive |
| CO[C@H]1/C=C/O[C@@]2(C)Oc3c(C)c(O)c4c(O)c(c(/C=N/NC(=O)CN5CCN(c6ccc(C(C)(C)C)cc6)CC5)c(O)c4c3C2=O)NC(=O)/C(C)=C\C=C\[C@H](C)[C@H](O)[C@@H](C)[C@@H](O)[C@@H](C)[C@H](OC(C)=O)[C@@H]1C | 8.7 | 0.002 (≈ 0.002 µM) | 5.12 | 7.5 (≈ 7.51 µM) | 5.44 | 3.63 (≈ 3.64 µM) | 7.49 | 0.033 (≈ 0.0331 µM) | 5.32 | 4.8 (≈ 4.81 µM) | Toxic | inactive |
| CO[C@H]1/C=C/O[C@@]2(C)Oc3c(C)c(O)c4c(O)c(c(/C=N/NC(=O)CN5CCN(c6ccc(C(F)(F)F)cc6)CC5)c(O)c4c3C2=O)NC(=O)/C(C)=C\C=C\[C@H](C)[C@H](O)[C@@H](C)[C@@H](O)[C@@H](C)[C@H](OC(C)=O)[C@@H]1C | 8.7 | 0.002 (≈ 0.00198 µM) | 4.75 | 18 (≈ 17.8 µM) | 5.14 | 7.38 (≈ 7.31 µM) | 7.62 | 0.024 (≈ 0.0238 µM) | 5.01 | 9.8 (≈ 9.7 µM) | Toxic | inactive |
| CO[C@H]1/C=C/O[C@@]2(C)Oc3c(C)c(O)c4c(O)c(c(/C=N/NC(=O)CN5CCN(c6ccc([N+](=O)[O-])cc6)CC5)c(O)c4c3C2=O)NC(=O)/C(C)=C\C=C\[C@H](C)[C@H](O)[C@@H](C)[C@@H](O)[C@@H](C)[C@H](OC(C)=O)[C@@H]1C | 8.3 | 0.005 (≈ 0.00507 µM) | 4.74 | 18 (≈ 18.2 µM) | 4.93 | 11.5 (≈ 11.7 µM) | 7.6 | 0.025 (≈ 0.0253 µM) | 4.9 | 12.3 (≈ 12.5 µM) | Toxic | inactive |
| CCc1ccc(N2CCN(CC(=O)N/N=C/c3c4c(O)c5c(O)c(C)c6c(c5c3O)C(=O)[C@@](C)(O/C=C/[C@H](OC)[C@@H](C)[C@@H](OC(C)=O)[C@H](C)[C@H](O)[C@H](C)[C@@H](O)[C@@H](C)/C=C/C=C(/C)C(=O)N4)O6)CC2)cc1 | 8.51 | 0.003 (≈ 0.00309 µM) | 4.72 | 18.6 (≈ 19.2 µM) | 5.16 | 6.75 (≈ 6.96 µM) | 7.57 | 0.026 (≈ 0.0268 µM) | 5.25 | 5.5 (≈ 5.67 µM) | Toxic | inactive |
